A short description of this data set: Toxicity liver stage against HepG2, at 10uM. Type of data set: cell-based. On the set-up: test concentration 10 uM, cell line HepG2-A16-CD81EGFP. To be noted: human, HepG2-A16-CD81EGFP cells; read-out: INHIBITION
The method in brief: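 Uninfected HepG2-A16-CD81EGFP cells, 3 × 10^3 per well, 1536-well, plated on prespotted compound at 10 μM final, parasite-free screening media added to match infected plates; puromycin 10 μM positive, DMSO 0.5% negative; run in parallel with 48 h PbLuc assay at 37 °C, 5% CO2; viability by CellTiter-Glo luminescence, normalized to controls.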

Take `COc1ccccc1N1CCN(C(=O)CCCS(N)(=O)=O)C(C)C1` (stereo not drawn): the cytotoxicity at 10 µM turned out to be 6.15%.

`CNC(=O)c1ccc2c(c1)C1(CCN(CC(C)C)CC1)C(=O)N2`: the cytotoxicity at 10 µM was -2.56%.

As to `O=C(Nc1nncs1)c1ccc(-n2cnnn2)cc1`, the cytotoxicity at 10 µM was 5.25%.

`CC(C)c1nc(CN(C)C2CCN(CCNS(C)(=O)=O)C2)no1` (stereo not drawn): the cytotoxicity at 10 µM is -8.48%.

With `Cc1ccc(CN2C[C@@H]3CCCO[C@@H]3[C@H](N(C)Cc3ccco3)C2)o1`, the cytotoxicity at 10 µM came to 6.43%.

Take `O=C(NC1CCCCC1)[C@H]1CNC[C@@H](COc2cccnc2)C1`: the cytotoxicity at 10 µM is -8.98%.

With `Fc1ccc(OCCCN2CC(n3cccn3)C2)cc1`, the cytotoxicity at 10 µM was 2.16%.

`Cc1nc(C2CCN(CC(=O)NC3CC3)CC2)cc(N2CCOCC2)n1`: the cytotoxicity at 10 µM amounted to 2.39%.

As to `O=C(c1ccsc1)N1C[C@@H]2CCN(C(=O)c3cscn3)[C@@H]2C1`, the cytotoxicity at 10 µM stood at 0.0861%.

Regarding `O=C(CC(F)(F)F)N1C[C@@H]2CC[C@H]1CN(Cc1ccccc1)C2`, the cytotoxicity at 10 µM is -3.63%.

For the molecule `CN1CC(=O)N(C2CCNCC2)Cc2c(NCC(C)(C)C)ncnc21`, the cytotoxicity at 10 µM was found to be 6.2%.

For the molecule `COc1ccnc(NCC2CN(C3CC3)CCO2)n1` (stereo not drawn), the cytotoxicity at 10 µM is -7.97%.

For the molecule `CN(Cc1ccc(C(N)=O)cc1)c1ccc(C(F)(F)F)cn1`, the cytotoxicity at 10 µM turned out to be 7.98%.

As for `CCc1[nH]c2c(CNC(=O)C3CCS(=O)(=O)CC3)cc(C)cc2c1C`, the cytotoxicity at 10 µM worked out at 1.87%.

On to `COc1cc(N2C[C@@H]3COC[C@]3(COc3cccnc3)C2)ncn1`, for which the cytotoxicity at 10 µM was found to be 2.13%.

With `CCC1(CC)CC(=O)N(CC(O)c2ccc(F)cc2)C1=O` (stereo not drawn), the cytotoxicity at 10 µM was -0.438%.

As for `CN1CC[C@]2(CN(S(C)(=O)=O)C[C@H]2c2ccccc2)C1=O`, the cytotoxicity at 10 µM is -120%.

As for `CC(C)NC(=O)N(C)C(c1cccc(F)c1)c1ccccn1` (stereo not drawn), the cytotoxicity at 10 µM was found to be 4.86%.

Turning to `Cc1cc(C)n(CC2CCCN2C(=O)c2cccc3c2OCO3)n1` (stereo not drawn), the cytotoxicity at 10 µM is -15.7%.

On to `Cc1ccc2cc(C(=O)N3CCCN(C)CC3)ccc2n1`, for which the cytotoxicity at 10 µM is -54.3%.

With `Cc1ccc(C(=O)NCCCN(C(C)C)S(C)(=O)=O)c(=O)[nH]1`, the cytotoxicity at 10 µM was -8.04%.

As for `CC1CN(CC(=O)Nc2nncs2)CCN1c1nccs1` (stereo not drawn), the cytotoxicity at 10 µM is -15.7%.

As for `CCNC(=O)c1ccc(NC(=O)N(C)Cc2cc(C)on2)c(C)c1`, the cytotoxicity at 10 µM was 6.2%.

For `COc1ccccc1CN1C(=O)O[C@@H]2CN(c3ccccn3)C[C@@H]21`, the cytotoxicity at 10 µM was 5.97%.

Regarding `OCCn1nccc1C1CCN(CCOc2ccc(Cl)cc2)CC1`, the cytotoxicity at 10 µM is -4.68%.

As to `Cn1cc(CN2CCCC3(CCCCN3S(C)(=O)=O)C2)cn1` (stereo not drawn), the cytotoxicity at 10 µM was -76.3%.

As to `Cc1cc(C)n(CC2CCCN2C(=O)c2ccc3c(c2)OCO3)n1` (stereo not drawn), the cytotoxicity at 10 µM was -9.31%.

In the case of `O=C(c1ccc2c(c1)CCC2)N1CC[C@H](O)[C@]2(CCCO2)C1`, the cytotoxicity at 10 µM is -8.97%.

`COc1ccnc(N2CCN(C(=O)CCc3nccs3)CC2)n1`: the cytotoxicity at 10 µM was -8.97%.

On to `CNC(=O)c1cccc(CCNc2ncc(Br)cn2)c1`, for which the cytotoxicity at 10 µM stood at 9.5%.

For the molecule `N#Cc1ccnc(N2CCN(CC(O)c3ccc(F)cc3)CC2)c1` (stereo not drawn), the cytotoxicity at 10 µM stood at 2.99%.

As to `Cn1cc(-c2nc(CN3CCN(c4nccs4)CC3)cs2)cn1`, the cytotoxicity at 10 µM is -7.45%.

Consider `CS(=O)(=O)NCc1ncn2c1CN(CCN1CCCC1)CCC2`, for which the cytotoxicity at 10 µM is -74.9%.

With `O=C(NCC1(O)COCCN(Cc2cccc(O)c2)C1)c1cscn1` (stereo not drawn), the cytotoxicity at 10 µM was -2.28%.

On to `O=C(CCC1CCCN(C(=O)CCc2ccc(F)c(F)c2)C1)NC1CC1` (stereo not drawn), for which the cytotoxicity at 10 µM stood at 2.49%.

Consider `CC(Cn1cccn1)NC(=O)Nc1nnc(C2CC2)s1` (stereo not drawn), for which the cytotoxicity at 10 µM is -1.71%.

As for `CC(C)N1C(=O)CC(N2CCN(c3ccc(F)cc3)CC2)C1=O` (stereo not drawn), the cytotoxicity at 10 µM was found to be 8.44%.

On to `CN1CCC2(CC1)CN(C)C(=O)C[C@@H]2C(F)(F)F`, for which the cytotoxicity at 10 µM was -144%.

Take `CN(Cc1ncc(C(C)(C)C)o1)C1CCCN(c2cccnn2)C1` (stereo not drawn): the cytotoxicity at 10 µM was -16.1%.

With `COC(=O)c1ccc(S(=O)(=O)NCC(C)(O)c2cccs2)cc1` (stereo not drawn), the cytotoxicity at 10 µM was -6.87%.

Consider `O=C(c1ccccn1)N1C[C@H]2CC[C@@H](C1)N(C(=O)CCc1cccs1)C2`, for which the cytotoxicity at 10 µM was -9%.

Consider `COc1cccc(S(=O)(=O)N2C[C@@H](O)[C@H](N(C)C)C2)c1`, for which the cytotoxicity at 10 µM stood at 5.76%.

Turning to `CCn1c(CN(C)C)nnc1C1CCN(Cc2ccccn2)CC1`, the cytotoxicity at 10 µM stood at 12.5%.

On to `Cc1noc(C)c1CN(C)CCC(=O)N1CCc2sccc2C1`, for which the cytotoxicity at 10 µM was 0.265%.

Consider `COC(=O)N1CCCC(NC(=O)NCc2cccc(C)n2)C1` (stereo not drawn), for which the cytotoxicity at 10 µM was -8.62%.

Take `Cn1ccnc1CN1CCC(c2nc3ccccc3n2C)CC1`: the cytotoxicity at 10 µM is 1.42%.

For the molecule `Cc1nn(C)c(C)c1C1CCCN1C(=O)c1ccc(NC2CC2)nc1` (stereo not drawn), the cytotoxicity at 10 µM was -2.85%.

For `COc1cccc(CNCc2ccnc(N3CCOCC3)c2)c1OC`, the cytotoxicity at 10 µM is 7.26%.

As to `Cc1cc(NC2CCN(CC3CCCO3)CC2)n2nc(C)c(C)c2n1` (stereo not drawn), the cytotoxicity at 10 µM was 8.96%.

Consider `Cc1cccc(CN2CCCC(c3nccs3)C2)n1` (stereo not drawn), for which the cytotoxicity at 10 µM came to 8.38%.

On to `CCN(Cc1ccncc1)S(C)(=O)=O`, for which the cytotoxicity at 10 µM stood at 14.4%.

Take `CC(C)COc1ccccc1C(N)CC(C)C` (stereo not drawn): the cytotoxicity at 10 µM is -5.27%.

As for `O=S(=O)(CC1CCCCC1)NCc1ccc(O)nc1`, the cytotoxicity at 10 µM came to 5.27%.

Consider `CN1CCOC(CNCc2csc(C3CCCCC3)n2)C1` (stereo not drawn), for which the cytotoxicity at 10 µM is -8.57%.

As for `COc1c(NS(=O)(=O)c2cc(C)ccc2C)c(C)nn1C`, the cytotoxicity at 10 µM was found to be 0.259%.

Turning to `CN(C)S(=O)(=O)c1csc(C(=O)N2CCC(C(N)=O)CC2)c1`, the cytotoxicity at 10 µM is -46.5%.

Regarding `COc1ccc(OCCc2sc(C3(O)CCCNCC3)nc2C)cc1` (stereo not drawn), the cytotoxicity at 10 µM is -14.9%.

`OCC1(CC2CC2)CCCN(Cc2cnc(C3CCCCC3)nc2)C1` (stereo not drawn): the cytotoxicity at 10 µM is -9.2%.

In the case of `COc1ncccc1NC(=O)c1cccc(C)n1`, the cytotoxicity at 10 µM worked out at 2.3%.

Turning to `Cc1cc(N2CCc3cnc(C)nc3C2)n2nc(C(F)(F)F)nc2n1`, the cytotoxicity at 10 µM came to 0.769%.

As for `CC(C(=O)NCc1ccnc(OC2CCCC2)c1)n1cncn1` (stereo not drawn), the cytotoxicity at 10 µM was determined as 10.4%.

Consider `Cc1cnccc1N1CCN(c2nccc(CCC(F)(F)F)n2)CC1`, for which the cytotoxicity at 10 µM turned out to be 4.91%.

Consider `O=C(Nc1ccc(F)c(Br)c1)N1CCCC1`, for which the cytotoxicity at 10 µM was found to be 2.32%.

Take `Cc1nccn1CC1CCN(C(=O)c2cccs2)CC1`: the cytotoxicity at 10 µM was -14.2%.

Turning to `OC1(CN(Cc2cccnc2)C2CCCCC2)CNCCOC1` (stereo not drawn), the cytotoxicity at 10 µM was -21%.

Turning to `CCN(CCc1nccs1)C(=O)c1sccc1C`, the cytotoxicity at 10 µM is -0.682%.

On to `CN(Cc1cc(-c2ccccc2)no1)C1CCCN(c2cccnn2)C1` (stereo not drawn), for which the cytotoxicity at 10 µM was -10.2%.

Turning to `Cc1ccc(C(C)NC(=O)Nc2ccccc2CN2CCOCC2)o1` (stereo not drawn), the cytotoxicity at 10 µM is 3.25%.

Consider `O=C(NCc1ccco1)N1CCC(n2cc(-c3ccccn3)nn2)CC1`, for which the cytotoxicity at 10 µM amounted to 16.9%.

`COc1ncccc1CNC(=O)c1cccc(C)n1`: the cytotoxicity at 10 µM was -1.58%.

For the molecule `c1cncc(C(Cn2cnnc2)N2CCOCC2)c1` (stereo not drawn), the cytotoxicity at 10 µM is -5.11%.

Consider `CC(C)CS(=O)(=O)CCNC(=O)Nc1cccc2ncccc12`, for which the cytotoxicity at 10 µM is -11%.

In the case of `Cc1noc(C)c1CN1C[C@H]2CNC[C@H]2C1`, the cytotoxicity at 10 µM was found to be 6.62%.

`O=C(NCCNc1ccc(C(F)(F)F)cn1)c1ccc(Br)cc1`: the cytotoxicity at 10 µM was -6.28%.

For the molecule `N#Cc1cccc(S(=O)(=O)NC2CCN(Cc3ccccc3)C2=O)c1` (stereo not drawn), the cytotoxicity at 10 µM was -7.18%.

Consider `CC1CN(CC(=O)Nc2nccs2)CCN1Cc1nccn1C` (stereo not drawn), for which the cytotoxicity at 10 µM is -15.4%.

As for `COc1ccc(OCCNC(=O)N2CCS(=O)(=O)CC2)cc1`, the cytotoxicity at 10 µM is -6.95%.

`Cc1nnc2n1CC(CNCc1nc(-c3cccs3)no1)CC2` (stereo not drawn): the cytotoxicity at 10 µM was determined as 10.1%.

Consider `CC(=O)NCC(=O)N1CC[C@H](OCC2CC2)[C@@H]1Cc1cccnc1`, for which the cytotoxicity at 10 µM is -1.99%.

As for `O=S(=O)(C1CC1)N1CC[C@]2(C[C@@H](Oc3ccccn3)CO2)C1`, the cytotoxicity at 10 µM was -10.4%.

As to `Cc1cccc(CNc2n[nH]c(C)n2)c1`, the cytotoxicity at 10 µM was -4.09%.

Turning to `Cn1nc2c(cc1=O)CN(Cc1nc(C(C)(C)C)no1)CC2`, the cytotoxicity at 10 µM was -2.86%.

Turning to `Cc1cnn(CC2CCCCN2C(=O)Cc2c(C)noc2Cl)c1` (stereo not drawn), the cytotoxicity at 10 µM is -5.43%.

Regarding `Cc1nc(C)n(C2CCCN(C(=O)c3ccc(F)cc3F)C2)n1` (stereo not drawn), the cytotoxicity at 10 µM was -2.9%.

Take `c1ccc(Cc2noc(CN3CCCCC3C3OCCO3)n2)cc1` (stereo not drawn): the cytotoxicity at 10 µM was -2.62%.

Regarding `COCC(=O)N1CCN(C(=O)CCc2ccsc2)CC1`, the cytotoxicity at 10 µM was -17%.

For the molecule `CCc1cnc(C)nc1NC1CC(=O)N(CC2CCCCC2)C1` (stereo not drawn), the cytotoxicity at 10 µM is -6.38%.

`COCC(=O)N1CCCC(C(=O)NCc2cc(CC(C)C)on2)C1` (stereo not drawn): the cytotoxicity at 10 µM came to 10.6%.

On to `Cn1nccc1C(=O)N1CCOC(Cc2ccc(Cl)cc2)C1` (stereo not drawn), for which the cytotoxicity at 10 µM is -26%.

Consider `Cc1cc(C(=O)N2CCc3c(ncn3CCc3ccccc3)C2)on1`, for which the cytotoxicity at 10 µM is -3.58%.

For `CCCc1cc(N2CCCC2Cn2nc(C)cc2C)n2ncnc2n1` (stereo not drawn), the cytotoxicity at 10 µM was 2.48%.

Regarding `CCn1cc(NC(=O)NCc2ccc(CN3CCOCC3)cc2)cn1`, the cytotoxicity at 10 µM is -6.63%.

Turning to `COC(=O)C1CCN(c2cc(C)nc(-c3ccncc3)n2)CC1`, the cytotoxicity at 10 µM turned out to be 2.76%.

For `CNC(=O)N1CCC2(CC1)c1ncc(-c3cccc(F)c3)n1CCN2C`, the cytotoxicity at 10 µM was determined as 7.97%.

Consider `Cc1cccc(C2(C(=O)NCCCn3cccn3)CC2)c1`, for which the cytotoxicity at 10 µM was -7.66%.

On to `CN(CCN1CCCCCC1)c1nccc(N2CCC(O)C2)n1` (stereo not drawn), for which the cytotoxicity at 10 µM stood at 5.27%.

As for `O=C1CCC(=O)c2oc3ccc(Cl)cc3c2N1`, the cytotoxicity at 10 µM stood at 7.58%.

Turning to `COc1ccc(N2CCN(C(=O)Cn3nc(C)c(Cl)c3C)CC2)cc1`, the cytotoxicity at 10 µM was determined as 1.58%.

The values are drawn from ChEMBL document CHEMBL4513216, “Probing the Open Global Health Chemical Diversity Library for Multistage-Active Starting Points for Next-Generation Antimalarials” (ACS Infect Dis, 2020).
